This is an account of results in ChEMBL document CHEMBL1806495, “Phenylpropenamide derivatives: anti-hepatitis B virus activity of the Z isomer, SAR and the search for novel analogs” (Bioorg Med Chem Lett, 2011).

The test system of data set [1] is Hepatitis B virus. The experiment in a line: Antiviral activity against HBV infected in human HepAD38 cells assessed as inhibition of viral DNA synthesis after 3 days. Type of data set: functional. The following applies: HePAD38, 72 h. In short, it runs like this:
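Anti-HBV readout in the Hep AD38 cellular assay: the value is reported as EC90, the compound concentration that inhibits viral DNA synthesis by 90%.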

The nature of data set [2]: Cytotoxicity against human HepAD38 cells. Type of data set: cell-based. In short, it runs like this: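 Viability of Hep AD38 cells measured within the same cellular assay. The value is reported as CC90, the drug concentration that reduces cell viability by 90%.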
In data set [3] the test system is Hepatitis B virus. Put plainly: Antiviral activity against HBV infected in human HepAD38 cells assessed as inhibition of viral DNA synthesis up to 100 uM after 3 days. Type of data set: functional, organism-based.

The source made the active and inactive calls. No cut-off for these calls is given here.

Broadly, the EC90 is the concentration at which the effect reaches the 90% level. For the molecule `O=C(C1C(c2ccccc2)CCN1C(=O)c1ccccc1)N1CCCCC1` (stereo unspecified), the EC90 in the data set on Hepatitis B virus [1] is > 10 µM. In addition, the CC90 in data set [2] was > 10 µM.

In the case of `C/C(=C(/NC(=O)c1ccc(Cl)cc1)C(=O)N1CCCCC1)c1ccccc1`, in the data set with Hepatitis B virus [1], the EC90 was found to be 1.92 µM. Also, the CC90 in data set [2] was > 10 µM.

Regarding `O=C(c1c(-c2ccccc2)ccn1C(=O)c1ccccc1)N1CCCCC1`, the EC90 in the data set on Hepatitis B virus [1] was > 10 µM. Further, the CC90 in data set [2] was > 10 µM.

Take `COc1ccccc1/C(Cl)=C(/NC(=O)c1ccc([N+](=O)[O-])cc1)C(=O)N1CCCCC1`: the EC90 in the data set on Hepatitis B virus [1] is 0.56 µM. Moreover, in data set [2], the CC90 was > 10 µM.

For `O=C(N/C(C(=O)N1CCCCC1)=C(\Cl)c1ccccc1)c1ccc([N+](=O)[O-])cc1C(F)(F)F`, the EC90 in the data set on Hepatitis B virus [1] is > 10 µM. For the same molecule, in data set [2], the CC90 was > 10 µM.

On to `COc1ccccc1/C(Cl)=C(/NC(=O)c1ccccc1)C(=O)N1CCOCC1`, for which, in the data set on Hepatitis B virus [1], the 90% effect concentration (EC90) came to 4.72 µM. Further, the CC90 in data set [2] is > 10 µM.

Turning to `O=C(N/C(C(=O)N1CCCCC1)=C(\Cl)c1ccccc1)c1ccc([N+](=O)[O-])cc1[N+](=O)[O-]`, the EC90 with Hepatitis B virus [1] was > 10 µM. The CC90 in data set [2] is > 10 µM.

As for `COc1ccccc1C1=C(C(=O)N2CCCCC2)N(C(=O)c2ccccc2)CC1`, in the data set on Hepatitis B virus [1], the EC90 is > 10 µM. For the same molecule, the CC90 in data set [2] was > 10 µM.

As to `O=C(N/C(C(=O)N1CCCCC1)=C(\Cl)c1ccccc1F)c1ccccc1`, in the data set on Hepatitis B virus [1], the concentration for an effect of 90% (EC90) was found to be 1.81 µM. The CC90 in data set [2] is > 10 µM.

As to `O=C(C1=C(c2ccccc2)CCN1C(=O)c1ccc(Br)cc1)N1CCCCC1`, the EC90 in the data set with Hepatitis B virus [1] is > 10 µM. In data set [2], the CC90 was > 10 µM.

Turning to `O=C(C1C(c2ccccc2)CCN1C(=O)c1ccc(Br)cc1)N1CCCCC1` (stereo unspecified), the EC90 with Hepatitis B virus [1] is > 10 µM. In addition, the CC90 in data set [2] was > 10 µM.

Turning to `O=C(N/C(C(=O)N1CCCCC1)=C(\Cl)c1ccccc1)c1ccc(Br)cc1`, the EC90 in the data set with Hepatitis B virus [1] worked out at 6.04 µM. For the same molecule, the CC90 in data set [2] is > 10 µM.

Consider `Cc1ccc(/C(Cl)=C(/NC(=O)c2ccccc2)C(=O)N2CCCCC2)cc1`, for which the EC90 in the data set on Hepatitis B virus [1] is > 10 µM. In addition, the CC90 in data set [2] is > 10 µM.

For the molecule `CC1CCCN(C(=O)/C(NC(=O)c2ccccc2)=C(/Cl)c2ccccc2)C1` (stereo unspecified), in the data set with Hepatitis B virus [1], the EC90 came out at 6.43 µM. In addition, the CC90 in data set [2] is > 10 µM.

Consider `O=C(N/C(C(=O)N1CCCCC1)=C(\Cl)c1ccc(Cl)cc1)c1ccccc1`, for which the EC90 with Hepatitis B virus [1] is > 10 µM. Besides, the CC90 in data set [2] is > 10 µM.

As for `CS(=O)(=O)c1ccc(C(=O)N/C(C(=O)N2CCCCC2)=C(\Cl)c2ccccc2)cc1`, in the data set with Hepatitis B virus [1], the EC90 is > 10 µM. Also, the CC90 in data set [2] is > 10 µM.

On to `C/C(=C(/NC(=O)c1ccc(Br)cc1)C(=O)N1CCCCC1)c1ccccc1`, for which the EC90 in the data set on Hepatitis B virus [1] amounted to 3.92 µM. Further, the CC90 in data set [2] was > 10 µM.

As for `O=C(N/C(C(=O)N1CCCCC1)=C(\Br)c1cccc2c1OCO2)c1ccc([N+](=O)[O-])cc1`, the EC90 with Hepatitis B virus [1] was found to be 1.25 µM. The CC90 in data set [2] is > 10 µM.

Regarding `O=C(N/C(C(=O)N1CCCCC1)=C(\Cl)c1ccccc1)c1ccc([N+](=O)[O-])cc1Br`, the EC90 with Hepatitis B virus [1] stood at 4.06 µM. Further, in data set [2], the CC90 is > 10 µM.

Consider `O=C(N/C(C(=O)N1CCCCC1)=C(\Cl)c1ccccc1)c1ccc([N+](=O)[O-])cc1`, for which the EC90 with Hepatitis B virus [1] stood at 1.67 µM. Further, the CC90 in data set [2] was > 10 µM.

Take `O=C(N/C(C(=O)N1CCCCC1)=C(\Cl)c1ccccc1)c1ccc(F)cc1`: the EC90 with Hepatitis B virus [1] is 2.17 µM. Also, in data set [2], the CC90 was > 10 µM.

With `COc1cc([N+](=O)[O-])ccc1C(=O)N/C(C(=O)N1CCCCC1)=C(\Cl)c1ccccc1`, the EC90 in the data set with Hepatitis B virus [1] is > 10 µM. In data set [2], the CC90 was > 10 µM.

As for `CN1CCN(C(=O)/C(NC(=O)c2ccccc2)=C(/Cl)c2ccccc2)CC1`, the EC90 in the data set with Hepatitis B virus [1] is > 10 µM. For the same molecule, in data set [2], the CC90 is > 10 µM.

Consider `COc1ccccc1/C(Br)=C(/NC(=O)c1ccc([N+](=O)[O-])cc1)C(=O)N1CCCC1`, for which the EC90 in the data set on Hepatitis B virus [1] was found to be 0.39 µM. The CC90 in data set [2] is > 10 µM.

For `O=C(N/C(C(=O)N1CCCCC1)=C(\Br)c1ccccc1)c1ccccc1`, the 90% effect concentration (EC90) with Hepatitis B virus [1] amounted to 5.9 µM. The CC90 in data set [2] is > 10 µM.

As for `O=C(N/C(C(=O)N1CCCCC1)=C(\Cl)c1cccc2c1OCO2)c1ccc([N+](=O)[O-])cc1`, in the data set on Hepatitis B virus [1], the 90% effect concentration (EC90) worked out at 4.66 µM. The CC90 in data set [2] is > 10 µM.

As for `O=C(N/C(C(=O)N1CCCCC1)=C(\Cl)c1cccc2c1OCO2)c1ccccc1`, the EC90 in the data set with Hepatitis B virus [1] turned out to be 9.9 µM. In addition, the CC90 in data set [2] was > 10 µM.

For `O=C(N/C(C(=O)N1CCOCC1)=C(\Cl)c1ccccc1)c1ccccc1`, the EC90 in the data set with Hepatitis B virus [1] was > 10 µM. Besides, the CC90 in data set [2] was > 10 µM.

On to `O=C(N/C(C(=O)N1CCCCC1)=C(/Cl)c1ccccc1)c1ccccc1`, for which the inhibition entry in the data set on Hepatitis B virus [3] was “inactive”.

In the case of `COc1ccccc1/C(Cl)=C(/NC(=O)c1ccc([N+](=O)[O-])cc1)C(=O)N1CCCC1`, the EC90 with Hepatitis B virus [1] turned out to be 1.69 µM. Further, the CC90 in data set [2] is > 10 µM.

Turning to `O=C(N/C(C(=O)N1CCCC(F)(F)C1)=C(\Cl)c1ccccc1)c1ccccc1`, the EC90 in the data set on Hepatitis B virus [1] is > 10 µM. Also, the CC90 in data set [2] is > 10 µM.

Consider `O=C(N/C(C(=O)N1CCCCC1)=C(\Br)c1ccccc1)c1ccc(Cl)cc1`, for which the EC90 in the data set with Hepatitis B virus [1] is 0.91 µM. Also, the CC90 in data set [2] was > 10 µM.

Turning to `O=C(N/C(C(=O)N1CCCCC1)=C(\Cl)c1ccccc1)c1ccc(Cl)cc1`, the concentration for an effect of 90% (EC90) in the data set on Hepatitis B virus [1] was 1.25 µM. Also, the CC90 in data set [2] is > 10 µM.

`COc1ccccc1/C(Cl)=C(/NC(=O)c1ccccc1)C(=O)N1CCCCC1`: in the data set on Hepatitis B virus [1], the EC90 was determined as 1.71 µM. The CC90 in data set [2] was > 10 µM.

With `O=C(N/C(C(=O)N1CCCCC1)=C(\Cl)c1ccccc1)c1ccccc1`, the EC90 with Hepatitis B virus [1] stood at 5.51 µM. Moreover, in data set [2], the CC90 is > 10 µM.

`COc1ccc(C(=O)N/C(C(=O)N2CCCCC2)=C(\Cl)c2ccccc2)cc1`: the EC90 in the data set with Hepatitis B virus [1] was > 10 µM. In data set [2], the CC90 was > 10 µM.

Take `O=C(c1c(-c2ccccc2)ccn1C(=O)c1ccc(Br)cc1)N1CCCCC1`: the EC90 in the data set with Hepatitis B virus [1] was > 10 µM. For the same molecule, the CC90 in data set [2] is > 10 µM.

With `O=C(C1=C(c2ccccc2)CCN1C(=O)c1ccccc1)N1CCCCC1`, the EC90 in the data set with Hepatitis B virus [1] is > 10 µM. For the same molecule, the CC90 in data set [2] is > 10 µM.

As for `Cc1ccccc1/C(Cl)=C(/NC(=O)c1ccccc1)C(=O)N1CCCCC1`, the EC90 in the data set on Hepatitis B virus [1] was 1.8 µM. Moreover, in data set [2], the CC90 is > 10 µM.

With `COc1ccccc1/C(Br)=C(/NC(=O)c1ccccc1)C(=O)N1CCOCC1`, in the data set with Hepatitis B virus [1], the concentration for an effect of 90% (EC90) was found to be 2.78 µM. Besides, the CC90 in data set [2] was > 10 µM.

Regarding `Cc1ccc(C(=O)N/C(C(=O)N2CCCCC2)=C(\Cl)c2ccccc2)cc1`, in the data set on Hepatitis B virus [1], the EC90 is 2.9 µM. The CC90 in data set [2] is > 10 µM.
